Calls of active or inactive are those of the source. The calls are words filed in the database; no cut-off is given here.
Assays:
Vaccinia virus [1] = assay: Antiviral activity against Vaccinia virus WR in BSC1 cells assessed as protection from virus-induced lysis of cell monolayer up to 200 uM after 20 hrs; assay type: functional, organism-based; conditions: Orthopoxvirus vaccinia, BSC-1
Vaccinia virus [2] = assay: Antiviral activity against Vaccinia virus WR in BSC1 cells assessed as reduction in plaque formation up to 200 uM after 20 hrs; assay type: functional, organism-based; conditions: Orthopoxvirus vaccinia, BSC-1
[3] = Cytotoxicity against african green monkey BSC1 cells up to 200 uM after 20 to 120 hrs WST-1 based assay; assay type: cell-based; conditions: chlorocebus aethiops, bsc-1
In short: (§1)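 Uninfected BS-C-1 cells in phenol red-free medium, seeded 5000 (20 h), 1000 (3-day) or 200 (5-day) cells/well, exposed next day to compound in two-fold serial dilutions (top 200 µM; 1% DMSO final) at 37°C. WST-1 added 30 min, A450 read. Triplicates; percent cytotoxicity vs DMSO fitted four-parameter sigmoidal for TC50.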

Vaccinia virus [4] = assay: Inhibition of Vaccinia virus DNA synthesis in by rapid plate assay; assay type: functional, organism-based; conditions: Orthopoxvirus vaccinia
Vaccinia virus [5] = assay: Antiviral activity against Vaccinia virus WR in BSC1 cells assessed as reduction in plaque formation after 20 hrs; assay type: functional, organism-based; conditions: Orthopoxvirus vaccinia, BSC-1, 20 h
Vaccinia virus [6] = assay: Antiviral activity against Vaccinia virus WR in BSC1 cells assessed as retention of antiviral potency by measuring exogenous double stranded DNA trapping; assay type: functional, organism-based; conditions: Orthopoxvirus vaccinia, BSC-1
[7] = Cytotoxicity against african green monkey BSC1 cells after 20 hrs WST-1 based assay; assay type: cell-based, BSC-1; conditions: chlorocebus aethiops, read-out: TC50; in short: as §1
Vaccinia virus [8] = assay: Antiviral activity against Vaccinia virus WR in BSC1 cells assessed as protection from virus-induced lysis of cell monolayer after 20 hrs; assay type: functional, organism-based; conditions: Orthopoxvirus vaccinia, BSC-1, 20 h
[9] = Selectivity index, TC50 for african green monkey BSC1 cells after 20 hrs to EC50 for Vaccinia virus WR in BSC1 cells after 20 hrs by cell protection assay; assay type: toxicity, cell-based, BSC-1; conditions: read-out: Selectivity Index
[10] = Cytotoxicity against african green monkey BSC1 cells after 120 hrs WST-1 based assay; assay type: cell-based, BSC-1; conditions: chlorocebus aethiops, read-out: TC50; in short: as §1

Row | SMILES | Activity (Vaccinia virus [1]) | Activity (Vaccinia virus [2]) | Activity [3] | IC50 (Vaccinia virus [4]) [µM] | EC50 (Vaccinia virus [5]) [µM] | Activity (Vaccinia virus [6]) | CC50 at 20 h [7] [µM] | EC50 (Vaccinia virus [8]) [µM] | selectivity ratio at 20 h [9] | CC50 at 120 h [10] [µM]
1 | CCN1CCN(c2ccc(Nc3ccnc4cc5ccccc5cc34)cc2)CC1 | inactive | inactive | Toxic | 0.5 | – | – | – | – | – | –
2 | CCN(CC)Cn1nc2c3c(cccc3c1=O)-c1ccccc1-2 | – | – | – | 25 | 25 | inactive | 133 | 14 | – | –
3 | CCS(=O)(=O)N1CCN=C1SCc1ccc(Cl)cc1Cl | – | – | – | 188 | 25 | Active | 166 | 90 | – | –
4 | N#CC1=C(SCc2ccccc2)SC(c2ccccc2O)NC1=O (stereo not given) | – | – | – | 250 | 150 | – | > 200 | – | – | –
5 | CCNc1nc(SCc2ccc(Cl)cc2)nc2sc3c(c12)CCN(C)C3 | – | – | – | 129 | 15 | Active | 115 | 45 | 2.6 | 5
6 | Cc1cc2c(cc3c(=O)n(CC(=O)NCCN4CCOCC4)ncn32)s1 | – | – | – | – | 25 | inactive | 100 | 23 | – | –
7 | CC(C)c1ccc(C2Nc3ccc(C(=O)O)cc3C3C=CCC32)cc1 (stereo not given) | – | – | – | 100 | 100 | – | > 200 | – | – | –
8 | CCN1CCCC1CNC(=O)c1ccc2c(c1)sc1nc(-c3cccc(OC)c3)cn12 (stereo not given) | – | – | – | 47 | 50 | – | 75 | – | – | –
9 | CC1=NN(c2cccc(C(=O)O)c2)C(=O)/C1=C\c1ccc(-c2cccc(Cl)c2C)o1 | – | – | – | 14 | 50 | – | > 200 | – | – | –
10 | OC(CN1CCNCC1)Cn1c2ccc(Br)cc2c2cc(Br)ccc21 (stereo not given) | inactive | inactive | Toxic | 6.3 | – | – | – | – | – | –
11 | O=C1NC(=S)N(c2ccccc2)C(=O)/C1=C\C=C\c1ccco1 | – | – | – | 143 | 50 | – | > 200 | – | – | –
12 | Cc1cc(OCC(=O)NC(Cc2c[nH]c3ccccc23)C(=O)O)cc(C)c1Cl (stereo not given) | – | – | – | 73 | 200 | – | > 200 | – | – | –
13 | CN1CCc2c(-c3cccs3)nc(OCc3ccccc3Br)c(C#N)c2C1 | – | – | – | 112 | 40 | – | 82 | – | – | –
14 | COc1ccc2c(c1)C=C/C(=C\c1sc3ccccc3[n+]1C)N2C.[Cl-] | inactive | inactive | Toxic | 4 | – | – | – | – | – | –
15 | Cc1ccc2oc(-c3ccccc3)c/c(=N\CCO)c2c1 | – | – | – | 25 | 40 | inactive | > 200 | 57 | > 3.5 | 12
16 | O=C(NCCCN1CCCC1)c1cc2c(Cl)nc3ccccc3c2s1 | inactive | inactive | Toxic | 10 | – | – | – | – | – | –
17 | C/N=C1/c2c(C)c3cc(OC)ccc3n2CCN1C | – | – | – | 89 | 75 | – | > 200 | – | – | –
18 | Cc1ccc2oc(=O)c3cc(C(=O)NCCN4CCCCC4C)sc3c2c1 (stereo not given) | – | – | – | 25 | 50 | – | 147 | – | – | –
19 | OCC(O)Cn1c2ccc(Br)cc2c2cc(Br)ccc21 (stereo not given) | – | – | – | – | 10 | inactive | 29 | 23 | – | –
20 | COc1ccc(Nc2nc(N3CCN(C)CC3)nc3ccccc23)c(OC)c1 | – | – | – | – | 40 | inactive | 192 | 18 | – | –
21 | CCOC(=O)CCc1c(CC(=O)OCC)c[nH]c1/C=N/O.Cl | inactive | inactive | Toxic | 3.8 | – | – | – | – | – | –
22 | CN(C)CCc1cc2c(c3c1ccc1ccccc13)OCO2 | inactive | inactive | Toxic | 5.4 | – | – | – | – | – | –
23 | CCN1CCCC1CNC(=O)c1cc2c(=O)n(C)c3ccccc3c2n1C (stereo not given) | – | – | – | – | 100 | inactive | 135 | 98 | – | –
24 | N=C(N)Nc1nc(-c2ccccc2)c2ccccc2n1 | – | – | – | 21 | 50 | – | 49 | – | – | –
25 | CCN1C(=O)/C(=C\C=C\c2ccco2)C(=O)NC1=S | – | – | – | 160 | 12 | – | 72 | – | – | –
26 | CN(C)CCN(C(=O)c1ccco1)c1nc2cc3c(cc2s1)OCO3 | – | – | – | 29 | 100 | – | > 200 | – | – | –

Source: ChEMBL document CHEMBL1140145, “Identification of non-nucleoside DNA synthesis inhibitors of vaccinia virus by high-throughput screening” (J Med Chem, 2008)
